One compound from ChEMBL document CHEMBL3784969, “Pharmacokinetics of flutamide in patients with renal insufficiency” (Br J Clin Pharmacol, 1999) can be followed below.

SMILES strings stand for the structures.

In series [1] the test system is Homo sapiens. Description: Terminal half life in patient (4 patients) with renal insufficiency assessed as hydroxy flutamide at 250 mg, po administered as single dose by gas chromatography. The class given is ADME, organism-based. Conditions: in vivo. In short, it runs like this: (§1)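 Males grouped by 24 h CLcr normalised to body surface area (>80, 50–80, 30–49, 5–29 ml min−1 1.73 m−2), fasted 10 h pre-dose and 4 h post-dose, given a single oral 250 mg flutamide dose. Plasma sampled 0–96 h; urine collected in blocks to 96 h. Flutamide and hydroxyflutamide measured by GC with electron-capture detection. Renal CL = Ae(0,96 h)/AUC(0,96 h); t1/2 = 0.693/λz.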

The test system of series [2] is Homo sapiens. As to the kind of experiment: Renal clearance in patient (6 patients) with renal insufficiency assessed as hydroxy flutamide at 250 mg, po administered as single dose by gas chromatography. The class given is ADME, organism-based, Kidney. Conditions: in vivo. Put shortly:
as §1

`CC(C)C(=O)Nc1ccc([N+](=O)[O-])c(C(F)(F)F)c1` [FLUTAMIDE]: in series [1], the “beta t1/2” value was 9 h. In addition, in series [2], the CL worked out at 0.36 mL/min.
